Assays:
[1] = Pharmacokinetics after a single oral dose in healthy volunteers; format: in vivo, human
Outline: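 Healthy men aged 20–50 y received a double-blind single oral dose of test compound mesylate (40–1280 mg) fasted; at 640 mg, dosing was repeated fed in period 2. Plasma was sampled from predose to 48 h, and urine was collected over 0–6, 6–12, 12–24 and 24–48 h. Analysis was UPLC-MS/MS, positive mode. Non-compartmental: linear-up/log-down AUC0-t. Dose proportionality used 95% CI of log-log slope. Food effect used a mixed-model GMR with 90% CI.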

[2] = Safety and tolerability after a single oral dose in healthy volunteers; format: in vivo, human
Outline: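 Single-dose, double-blind, placebo-controlled (8:2 active:placebo) escalation in healthy men; tolerability through 48 h post-dose decided escalation. Monitoring covered AEs, physical exam, vital signs, 12-lead ECG, clinical laboratory tests, protein electrophoresis, and continuous pulse oximetry for 4 h post-dose. QTcmax and ΔQTcmax per dose group were compared with placebo by ANOVA and Dunnett's test, P<0.05.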

[3] = mice model; no method or reference given; cited from earlier work
[4] = no method or reference given; cited from earlier work
[5] = rats; ref Investigator's brochure, unpublished data; cited from earlier work
hERG current = conditions: preclinical study; ref Investigator's brochure, unpublished data; cited from earlier work
Gram-negative pathogens = conditions: ref Investigator's brochure, unpublished data; cited from earlier work
Streptococcus pneumonia = conditions: ref Investigator's brochure, unpublished data; cited from earlier work
[6] = cited from earlier work
[7] = all groups, total includes 1 placebo case per Table 2

## CC(C)(C)[C@H](NC(=O)[C@H](CC1CCCC1)CN(O)C=O)C(=O)N1CCC(NCc2cc(F)c(F)cc2F)CC1 [IDP-73152]
[1]; 640 mg, fed vs fasted, P=0.779
  effect of food on terminal half-life: not affected by food intake
[1]; 640 mg, high-fat meal
  GMR (with 90% CI) of AUC0-t, fed vs fasted: 0.862 (0.811–0.917)
  GMR (with 90% CI) of Cmax, fed vs fasted: 0.638 (0.563–0.723)
[1]; 640 mg, high-fat meal, fed vs fasted
  decrease of Cmax by food: 36.2%
[1]; 640 mg, high-fat meal, fed vs fasted, listed as IDP-73152 mesylate
  decrease of Cmax by food: 36%
[1]; all dose ranges (40–1280 mg)
  dose proportionality of AUC0-t: more than dose-proportional
[1]; range of 40–320 mg
  dose proportionality of AUC0-t: dose-proportional
[1]; single dose of 1280 mg, 12 hrs post-dose
  plasma level relative to MIC: above MIC level
[2]; 160 mg, N=8
  Incidence of drug-related AE: Diarrhoea: 1
  Incidence of drug-related AE: Nausea: 1
[2]; 320 mg, N=8
  Incidence of drug-related AE: Abdominal pain: 1
  Incidence of drug-related AE: Epigastric discomfort: 1
[2]; 640 mg, fasted state, N=8
  Incidence of drug-related AE: Abdominal discomfort: 1
[2]; 1280 mg, N=8
  Incidence of drug-related AE: Headache: 1
  Incidence of drug-related AE: Nausea: 4
[2]; all dose groups
  severity of AEs: mild severity and not serious
[2]; [7]
  drug-related headache, total: 2 cases
  drug-related nausea, total: 6 cases
[2]; single oral dose of up to 1280 mg
  tolerability: well tolerated
[3]
  mean tmax: 30 min
  terminal half-life: 1.05 h
  volume of distribution: 1.71 L/kg
[4]
  bound to plasma protein: 95.4%
[5]
  distribution coefficient of the liver: approximately 6.0
  distribution coefficient of the lung: ~3.5
hERG current
  inhibition of the hERG current: concentration-dependent inhibition
Gram-negative pathogens
  MIC against Gram-negative pathogens: unfavorable MIC value
Streptococcus pneumonia
  PK/PD dependence of the antibiotic effect: AUC-dependent
[6]
  in vitro antimicrobial activity, minimal inhibitory concentration (MIC): comparable to that of linezolid and vancomycin
